According to ChEMBL document CHEMBL4049394, “Desing and synthesis of potent anti-Trypanosoma cruzi agents new thiazoles derivatives which induce apoptotic parasite death” (Eur J Med Chem, 2017):

Key:
Trypanosoma cruzi [1] = assay: Antitrypanosomal activity against bloodstream trypomastigote stage of Trypanosoma cruzi Y infected in monkey LLC-MK2 cells measured after 24 hrs by neubauer chamber method; assay type: functional; settings: LLC-MK2, in Primates
Summary of the method: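 Y strain trypomastigotes taken from LLC-MK2 culture supernatant and held in RPMI-1640 with 10% FBS. Seeded at 4×10^5 cells/well and treated in triplicate for 24 h at 37 °C, 5% CO2. Motile parasites counted in a Neubauer chamber against untreated wells. IC50 by nonlinear regression from at least seven concentrations. Experiment repeated; SD < 10% of mean required.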

Trypanosoma cruzi [2] = assay: Antitrypanosomal activity against Trypanosoma cruzi Dm28c epimastigotes measured after 4 to 5 days by neubauer chamber method; assay type: functional
Summary of the method: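 Dm28c epimastigotes in LIT with 10% FBS, 1% hemin and gentamycin at 27 °C. Seeded at 10^6 cells/well and treated in triplicate for 4 days (table footnote: 5 days). Parasites counted in a Neubauer chamber against untreated wells as 100%. IC50 by nonlinear regression from at least five concentrations. Experiment repeated; only values with SD < 10% of mean kept.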

[3] = Cytotoxicity against mouse J774A.1 cells after 24 to 72 hrs by MTT assay; assay type: cell-based, J774.A1; settings: read-out: MNCC
Summary of the method: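 J774A.1 macrophages in DMEM with 10% heat-inactivated FBS at 37 °C, 5% CO2. Seeded at 1×10^5 cells/well, 24 h preincubation, then compounds at 1–100 µg/mL for 72 h (table footnote: viability at 24 h). MTT 2 h, formazan dissolved in DMSO, absorbance read at 570 nm. Highest non-cytotoxic concentration reported.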

[4] = Selectivity index, ratio of highest non-cytotoxic concentration for mouse J774A.1 cells to CC50 for bloodstream trypomastigote stage of Trypanosoma cruzi Y infected in monkey LLC-MK2 cells; assay type: toxicity, cell-based; settings: read-out: Selectivity Index
Summary of the method: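 Selectivity index is the highest non-cytotoxic concentration in J774A.1 macrophages divided by the 50% value against Y strain trypomastigotes measured after 24 h.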

Trypanosoma cruzi [5] = assay: Induction of apoptosis in bloodstream trypomastigote stage of Trypanosoma cruzi Y infected in monkey LLC-MK2 cells assessed as necrotic cells at 5 uM measured after 24 hrs by Annexin-V-FITC/propidium iodide staining based flow cytometric method (reference value: 0.014%); assay type: functional
Trypanosoma cruzi [6] = assay: Induction of apoptosis in bloodstream trypomastigote stage of Trypanosoma cruzi Y infected in monkey LLC-MK2 cells assessed as necrotic cells at 2.5 uM measured after 24 hrs by Annexin-V-FITC/propidium iodide staining based flow cytometric method (reference value: 0.014%); assay type: functional
Trypanosoma cruzi [7] = assay: Induction of apoptosis in bloodstream trypomastigote stage of Trypanosoma cruzi Y infected in monkey LLC-MK2 cells assessed as late apoptotic cells at 2.5 uM measured after 24 hrs by Annexin-V-FITC/propidium iodide staining based flow cytometric method (reference value: 0.27%); assay type: functional
Trypanosoma cruzi [8] = assay: Induction of apoptosis in bloodstream trypomastigote stage of Trypanosoma cruzi Y infected in monkey LLC-MK2 cells assessed as early apoptotic cells at 2.5 uM measured after 24 hrs by Annexin-V-FITC/propidium iodide staining based flow cytometric method (reference value: 0.31%); assay type: functional
Trypanosoma cruzi [9] = assay: Induction of apoptosis in bloodstream trypomastigote stage of Trypanosoma cruzi Y infected in monkey LLC-MK2 cells assessed as late apoptotic cells at 5 uM measured after 24 hrs by Annexin-V-FITC/propidium iodide staining based flow cytometric method (reference value: 0.27%); assay type: functional
Trypanosoma cruzi [10] = assay: Induction of apoptosis in bloodstream trypomastigote stage of Trypanosoma cruzi Y infected in monkey LLC-MK2 cells assessed as early apoptotic cells at 5 uM measured after 24 hrs by Annexin-V-FITC/propidium iodide staining based flow cytometric method (reference value: 0.31%); assay type: functional
Trypanosoma cruzi [11] = assay: Potency index, ratio of benznidazole CC50 to compound CC50 for bloodstream trypomastigote stage of Trypanosoma cruzi Y infected in monkey LLC-MK2 cells; assay type: functional
Trypanosoma cruzi [12] = assay: Potency index, ratio of benznidazole CC50 to compound CC50 for Trypanosoma cruzi Dm28c epimastigotes; assay type: functional
[13] = biological target: Cruzipain (Trypanosoma cruzi) (UniProt P25779); assay: Inhibition of Trypanosoma cruzi cruzain at 50 uM using Z-phe-Arg-aminomethylcoumarin as substrate pretreated for 10 mins measured for 5 mins by fluorometric method relative to control
Sequence of Cruzipain (Trypanosoma cruzi) (P25779 123-467 limits assumed): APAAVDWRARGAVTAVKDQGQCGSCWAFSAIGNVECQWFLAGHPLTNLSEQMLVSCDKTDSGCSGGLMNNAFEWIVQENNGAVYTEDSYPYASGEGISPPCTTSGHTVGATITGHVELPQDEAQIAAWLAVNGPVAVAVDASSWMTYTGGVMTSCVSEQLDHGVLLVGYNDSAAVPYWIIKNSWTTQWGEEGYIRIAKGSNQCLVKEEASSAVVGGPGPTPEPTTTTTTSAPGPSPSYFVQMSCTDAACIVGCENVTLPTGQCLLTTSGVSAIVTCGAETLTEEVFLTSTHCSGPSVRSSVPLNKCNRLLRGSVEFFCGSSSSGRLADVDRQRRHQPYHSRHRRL
Summary of the method: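 Cruzain at 0.5 nM in 0.1 M sodium acetate pH 5.5 with 0.1 mM β-mercaptoethanol and 0.01% Triton X-100. Compound screened at 50 µM after a 10-min preincubation with enzyme, then 2.5 µM Z-FR-AMC added. AMC fluorescence (ex 340/em 440 nm) followed for 5 min. Activity taken from initial rates relative to a DMSO control. Two independent experiments, each in triplicate.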

Trypanosoma cruzi [14] = assay: Induction of apoptosis in bloodstream trypomastigote stage of Trypanosoma cruzi Y infected in monkey LLC-MK2 cells assessed as necrotic cells at 1.2 uM measured after 24 hrs by Annexin-V-FITC/propidium iodide staining based flow cytometric method (reference value: 0.014%); assay type: functional
Trypanosoma cruzi [15] = assay: Induction of apoptosis in bloodstream trypomastigote stage of Trypanosoma cruzi Y infected in monkey LLC-MK2 cells assessed as necrotic cells at 2.4 uM measured after 24 hrs by Annexin-V-FITC/propidium iodide staining based flow cytometric method (reference value: 0.014%); assay type: functional
Trypanosoma cruzi [16] = assay: Induction of apoptosis in bloodstream trypomastigote stage of Trypanosoma cruzi Y infected in monkey LLC-MK2 cells assessed as late apoptotic cells at 1.2 uM measured after 24 hrs by Annexin-V-FITC/propidium iodide staining based flow cytometric method (reference value: 0.27%); assay type: functional
Trypanosoma cruzi [17] = assay: Induction of apoptosis in bloodstream trypomastigote stage of Trypanosoma cruzi Y infected in monkey LLC-MK2 cells assessed as late apoptotic cells at 2.4 uM measured after 24 hrs by Annexin-V-FITC/propidium iodide staining based flow cytometric method (reference value: 0.27%); assay type: functional
Trypanosoma cruzi [18] = assay: Induction of apoptosis in bloodstream trypomastigote stage of Trypanosoma cruzi Y infected in monkey LLC-MK2 cells assessed as early apoptotic cells at 1.2 uM measured after 24 hrs by Annexin-V-FITC/propidium iodide staining based flow cytometric method (reference value: 0.31%); assay type: functional
Trypanosoma cruzi [19] = assay: Induction of apoptosis in bloodstream trypomastigote stage of Trypanosoma cruzi Y infected in monkey LLC-MK2 cells assessed as early apoptotic cells at 2.4 uM measured after 24 hrs by Annexin-V-FITC/propidium iodide staining based flow cytometric method (reference value: 0.31%); assay type: functional
Trypanosoma cruzi [20] = assay: Induction of apoptosis in bloodstream trypomastigote stage of Trypanosoma cruzi Y infected in monkey LLC-MK2 cells assessed as viable cells at 1.2 uM measured after 24 hrs by Annexin-V-FITC/propidium iodide staining based flow cytometric method (reference value: 99.4%); assay type: functional
Trypanosoma cruzi [21] = assay: Induction of apoptosis in bloodstream trypomastigote stage of Trypanosoma cruzi Y infected in monkey LLC-MK2 cells assessed as viable cells at 2.4 uM measured after 24 hrs by Annexin-V-FITC/propidium iodide staining based flow cytometric method (reference value: 99.4%); assay type: functional

Compound `C/C(=N\NC(=S)Nc1ccccc1)c1ccccn1` has a CC50 (Trypanosoma cruzi [1]) of 2.5 µM, a CC50 (Trypanosoma cruzi [2]) of 15.4 µM and an MNTC [3] of 21 µM. The selectivity ratio [4] was 8.4, the Activity (Trypanosoma cruzi [5]) was 3.55% and the Activity (Trypanosoma cruzi [6]) was 3.6%. For the same compound, the Activity (Trypanosoma cruzi [7]) was 5.4%, the Activity (Trypanosoma cruzi [8]) was 36.8% and the Activity (Trypanosoma cruzi [9]) was 4.8%. The Activity (Trypanosoma cruzi [10]) was 36%.
Compound `COc1ccc(-c2cs/c(=N\N=C(/C)c3ccccn3)n2-c2ccccc2)cc1` has a CC50 (Trypanosoma cruzi [1]) of 1.2 µM, a CC50 (Trypanosoma cruzi [2]) of 5 µM and an MNTC [3] of 477 µM. For the same compound, the selectivity ratio [4] was 397 to 398, the Ratio (Trypanosoma cruzi [11]) was 4 - 5 and the Ratio (Trypanosoma cruzi [12]) was 10. The inhibition [13] was 48%, the Activity (Trypanosoma cruzi [14]) was 2.99 - 3.53% and the Activity (Trypanosoma cruzi [15]) was 2.3 - 3.48%. For the same compound, the Activity (Trypanosoma cruzi [16]) was 3.61 - 4.8%, the Activity (Trypanosoma cruzi [17]) was 3.67 - 4.5% and the Activity (Trypanosoma cruzi [18]) was 38.6 - 39.6%. The Activity (Trypanosoma cruzi [19]) was 36.4 - 38.9%, the Activity (Trypanosoma cruzi [20]) was 53.8% and the Activity (Trypanosoma cruzi [21]) was 55.2%.
